Data published in ChEMBL document CHEMBL1147666, “Fluorinated amphiphilic amino acid derivatives as antioxidant carriers: a new class of protective agents” (J Med Chem, 2006).

Key:
Rotifers [1] = test: Viability of rotifers against hydrogen peroxide toxicity at 10 uM; type: organism-based; conditions: Rotifera; read-out: Activity
Procedure, shortened: (§1)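 Whole rotifers of defined, uniform age from one stock culture; standardized viability assay. Animals exposed 24 h to oxidotoxin (hydrogen peroxide or doxorubicin) at 200 µM together with antioxidant at 10 µM. Vehicle-only controls run in parallel. Read-out is % viable organisms, mean ± SEM, N = 10; ANOVA with Bonferroni t-test vs vehicle.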

Rotifers [2] = test: Viability of rotifers against doxorubicin toxicity at 10 uM; type: organism-based; conditions: Rotifera; read-out: Activity; procedure, shortened: as §1
[3] = test system: Radical scavenging activity; test: Hydroxyl radical scavenging activity by ABTS competition assay per 30 mins at 1 umol/mL; type: functional
Procedure, shortened: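 Fenton-initiated ABTS cation radical formation in distilled water adjusted to pH 5.0. Mix: ABTS 1 mM and FeSO4 0.5 mM (stock), test compound 1 mM in DMSO, 10% final DMSO in vehicle controls. Started by adding H2O2 10 mM (stock). Read at 420 nm every minute for 30 min. Output is quenched ABTS•+ in nmol/30 min, mean ± SEM, N = 10.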

[4] = test system: Radical scavenging activity; test: Radical reducing potency by ABTS cation radical reduction assay per 30 mins at […]; type: functional
Procedure, shortened: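 ABTS cation radical reduction assay (modified Re et al.). Assay ABTS•+ 105 µM, test compound 0.5 mM final. Started by adding the test agent. Read every minute at 420 nm for 30 min. DMSO vehicle controls at 2.5% final. Output is reduced ABTS•+ in nmol/30 min, mean ± SEM, N = 10.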

Mixed cortical cells [5] = test: Inhibition of hydrogen peroxide-induced death of mixed cortical cells of E15 Sprague-Dawley rat embryo at 10 uM; type: functional; conditions: Mixed cortical cell
Procedure, shortened: (§2)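 Primary mixed cortical cultures from E15 Sprague-Dawley rat embryos, exposed 24 h to oxidotoxin (hydrogen peroxide, peroxynitrite or doxorubicin, 200 µM) plus antioxidant at 10 µM. Cell death measured by trypan blue absorbance at 590 nm. Reported as % inhibition of trypan blue absorbance versus vehicle, mean ± SEM, N = 10.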

Mixed cortical cells [6] = test: Inhibition of peroxynitrite-induced death of mixed cortical cells of E15 Sprague-Dawley rat embryo at 10 uM; type: functional; conditions: Mixed cortical cell; procedure, shortened: as §2
Mixed cortical cells [7] = test: Inhibition of doxorubicin-induced death of mixed cortical cells of E15 Sprague-Dawley rat embryo at 10 uM; type: functional; conditions: Mixed cortical cell; procedure, shortened: as §2

SMILES | survival at 10 µM (Rotifers [1]) | survival at 10 µM (Rotifers [2]) | Activity [3] | Activity [4] | inhibition at 10 µM (Mixed cortical cells [5]) | inhibition at 10 µM (Mixed cortical cells [6]) | inhibition at 10 µM (Mixed cortical cells [7])
CC(C)(C)/[N+]([O-])=C/c1ccccc1 | 25.6% | 18.7% | 18.2 nM | 7.8 nM | 25% | 20.6% | 24.2%
O=C(O)CCc1c[nH]c2ccccc12 | 67.9% | 53.8% | 95.7 nM | 96.5 nM | 87.7% | 83.8% | 76.1%
Cc1c(C)c2c(c(C)c1O)CCC(C)(C(=O)O)O2 (configuration not stated) [TROLOX] | 13% | 13.1% | 87.3 nM | 93.4 nM | 22.2% | 16.8% | 15.5%
O=C(O)CCCCC1CCSS1 (stereo not drawn) [LIPOIC ACID, ALPHA] | 14.1% | 13.3% |  | 44.1 nM | 15.1% | 13.1% | 14.8%
